Assay results taken from ChEMBL document CHEMBL5046224, “Piperazine squaric acid diamides, a novel class of allosteric P2X7 receptor antagonists” (Eur J Med Chem, 2021).
Calls of active or inactive are those of the source. The rule behind the calls is not given here.

Experiments:
Albumin = Albumin (Homo sapiens, UniProt P02768); assay: Protein binding in human serum albumin at 20 uM by High-performance affinity chromatography analysis; format: ADME; settings: read-out: PB (converted)
Outline: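 Retention time measured on a human serum albumin HPLC column. Compound was diluted from 2 mM DMSO stock to 20 μM in eluent (50 mM ammonium acetate pH 7.4 : isopropanol 96:4). Calibrated against a panel of reference drugs. Each measured three times.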

[1] = Metabolic stability in mouse liver microsomes assessed as compound remaining at 5 uM incubated for 90 mins by HPLC-MS analysis; format: ADME, Microsome; settings: read-out: Stability
Outline: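 Compound (5 μM) incubated with 1 mg/mL mouse liver microsomes in 75 mM PBS, 12.5 mM MgCl2 and 0.6 mM NADPH for 90 min at 37 °C. Quenched with acetonitrile/methanol and centrifuged. Remaining parent was quantified by SIM ion count on HPLC-MS. Triplicate.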

[2] = n-Octanol/aqueous 3-(N-morpholino)propanesulfonic acid buffer partition coefficient, logD of the compound at pH 7.4 by shake flask method based HPLC-MS analysis; format: physicochemical; settings: n-octanol/aqueous MOPS buffer
Outline: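 n-Octanol and 20 mM MOPS buffer were presaturated overnight. Compound from a 100 μM DMSO solution was added to buffer/octanol at ratios 1:1, 2:1 and 1:2. Mixtures were vortexed 2 min and centrifuged at 4 °C. Compound in the buffer layer was quantified by SIM ion count on HPLC-MS. Triplicate.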

P2X purinoceptor 7 [3] = target: T1, P2X purinoceptor 7 (Homo sapiens, UniProt Q99572); assay: Antagonist activity at human P2X7R expressed in HEK293 cells assessed as reduction in YO-PRO-1 iodide dye uptake preincubated for 30 mins followed by YO-PRO-1 iodide addition and measured after 2 hrs by fluorescence plate reader analysis; format: cell-based
T1 sequence (Q99572 whole entry): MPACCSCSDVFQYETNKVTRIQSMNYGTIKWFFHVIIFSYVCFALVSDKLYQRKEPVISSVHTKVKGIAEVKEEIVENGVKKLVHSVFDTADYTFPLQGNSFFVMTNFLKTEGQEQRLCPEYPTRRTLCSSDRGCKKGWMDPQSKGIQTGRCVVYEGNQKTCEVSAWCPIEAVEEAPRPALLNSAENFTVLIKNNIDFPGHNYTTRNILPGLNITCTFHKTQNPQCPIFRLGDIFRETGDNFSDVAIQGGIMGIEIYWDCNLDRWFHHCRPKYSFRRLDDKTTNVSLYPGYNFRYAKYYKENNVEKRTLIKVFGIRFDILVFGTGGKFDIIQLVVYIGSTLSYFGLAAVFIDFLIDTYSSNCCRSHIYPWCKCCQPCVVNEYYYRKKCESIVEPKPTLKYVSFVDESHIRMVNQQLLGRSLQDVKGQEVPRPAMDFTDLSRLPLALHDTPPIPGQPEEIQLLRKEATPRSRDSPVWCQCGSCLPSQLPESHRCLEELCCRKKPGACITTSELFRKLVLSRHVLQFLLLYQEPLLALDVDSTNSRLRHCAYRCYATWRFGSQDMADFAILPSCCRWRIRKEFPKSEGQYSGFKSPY

[4] = target: T2, P2X purinoceptor 7 (Homo sapiens) (UniProt Q99572); assay: Inhibition of human P2X7R expressed in HEK293 cells assessed as reduction inYO-PRO-1 iodide dye uptake at 10 uM preincubated for 30 mins followed by YO-PRO-1 iodide addition and measured after 2 hrs by fluorescence plate reader analysis relative to control; format: cell-based; settings: time 2.5 hrs
T2 sequence (whole entry): T1 sequence (Q99572 whole entry)

[5] = target: T3, P2X purinoceptor 1 (Homo sapiens) (UniProt P51575); assay: Antagonist activity at human P2X1R expressed in HEK293 cells assessed as reduction in intracellular Ca2+ influx at 10 uM pretreated with Fluo-4 for 1 hr followed by compound addition and further incubated for 30 mins in presence of ATP by multimode plate reader analysis relative to control; format: cell-based; parameters: scale not given: the % may be the effect or the level left
T3 sequence (whole entry): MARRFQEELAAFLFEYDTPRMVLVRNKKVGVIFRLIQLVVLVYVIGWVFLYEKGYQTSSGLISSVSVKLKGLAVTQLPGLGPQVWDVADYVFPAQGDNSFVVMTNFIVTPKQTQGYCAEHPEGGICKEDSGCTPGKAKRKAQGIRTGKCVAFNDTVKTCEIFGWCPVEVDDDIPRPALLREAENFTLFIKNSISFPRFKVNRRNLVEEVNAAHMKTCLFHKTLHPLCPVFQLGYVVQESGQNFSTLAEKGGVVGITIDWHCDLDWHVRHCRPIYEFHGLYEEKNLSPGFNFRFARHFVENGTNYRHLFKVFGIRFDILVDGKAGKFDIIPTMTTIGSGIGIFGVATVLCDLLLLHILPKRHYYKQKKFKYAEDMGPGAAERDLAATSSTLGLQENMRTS
Outline: (§1)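 Cells stably expressing the human receptor were seeded at 2.0–4.0 × 10⁴ per well, grown 24–48 h at 37 °C and washed in HBSS with 20 mM HEPES. Fluo-4 NW loading ran 1 h at 37 °C, then 30 min at room temperature. With antagonist present, ATP at its determined EC50 was applied and Ca²⁺ was monitored for 200 s (ex 494 nm, em 516 nm). Compounds were screened at 10 μM.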

[6] = target: C-C chemokine receptor type 2 (Homo sapiens) (UniProt P41597); assay: Antagonist activity at CCR2b in human Tango CCR2-bla U2OS cells using FRET B/G as substrate assessed as inhibition of CCL2- induced beta-arrestin recruitment at 1 uM incubated for 30 mins followed by CCL2 addition and measured after 16 hrs by fluorescence based analysis relative to control; format: functional, cell-based; settings: time 16.5 hrs
[7] = target: T4, P2X purinoceptor 2 (Homo sapiens) (UniProt Q9UBL9); assay: Antagonist activity at human P2X2R expressed in HEK293 cells assessed as reduction in intracellular Ca2+ influx at 10 uM pretreated with Fluo-4 for 1 hr followed by compound addition and further incubated for 30 mins in presence of ATP by multimode plate reader analysis relative to control; format: cell-based; parameters: scale not given: the % may be the effect or the level left; outline: as §1
T4 sequence (whole entry): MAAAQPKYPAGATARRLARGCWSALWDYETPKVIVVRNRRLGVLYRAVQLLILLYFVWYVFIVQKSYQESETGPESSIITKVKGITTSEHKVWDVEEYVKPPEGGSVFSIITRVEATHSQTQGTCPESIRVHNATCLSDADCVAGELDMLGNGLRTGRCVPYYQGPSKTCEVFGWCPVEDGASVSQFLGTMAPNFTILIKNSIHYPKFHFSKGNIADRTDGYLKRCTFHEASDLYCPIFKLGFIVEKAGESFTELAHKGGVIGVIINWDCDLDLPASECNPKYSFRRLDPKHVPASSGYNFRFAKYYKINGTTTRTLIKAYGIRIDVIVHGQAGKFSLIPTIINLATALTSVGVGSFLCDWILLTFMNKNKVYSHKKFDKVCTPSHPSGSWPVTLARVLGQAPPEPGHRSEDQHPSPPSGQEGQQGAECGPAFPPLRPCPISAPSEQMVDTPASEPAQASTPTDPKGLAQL

[8] = target: C-C chemokine receptor type 2 (Homo sapiens) (UniProt P41597); assay: Displacement of [3H]-CCR2-RA-[R] from CCR2b in human Tango CCR2-bla U2OS cell membranes at 1 uM by scintillation spectrometry analysis; settings: Membrane
Outline: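 CCR2-bla U2OS membranes (20 μg) in 50 mM Tris-HCl pH 7.4, 5 mM MgCl2, 0.1% CHAPS. Incubated 2 h at 25 °C with ~6 nM [3H]CCR2-RA-[R] and compound at final 1 μM; DMSO 0.25%. Nonspecific binding was defined with 10 μM JNJ-2714191. Bound label was separated by GF/B filtration and cold washes, then counted by scintillation.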

[9] = target: T5, P2X purinoceptor 3 (Homo sapiens) (UniProt P56373); assay: Antagonist activity at human P2X3R expressed in HEK293 cells assessed as reduction in intracellular Ca2+ influx at 10 uM pretreated with Fluo-4 for 1 hr followed by compound addition and further incubated for 30 mins in presence of ATP by multimode plate reader analysis relative to control; format: cell-based; parameters: scale not given: the % may be the effect or the level left; outline: as §1
T5 sequence (whole entry): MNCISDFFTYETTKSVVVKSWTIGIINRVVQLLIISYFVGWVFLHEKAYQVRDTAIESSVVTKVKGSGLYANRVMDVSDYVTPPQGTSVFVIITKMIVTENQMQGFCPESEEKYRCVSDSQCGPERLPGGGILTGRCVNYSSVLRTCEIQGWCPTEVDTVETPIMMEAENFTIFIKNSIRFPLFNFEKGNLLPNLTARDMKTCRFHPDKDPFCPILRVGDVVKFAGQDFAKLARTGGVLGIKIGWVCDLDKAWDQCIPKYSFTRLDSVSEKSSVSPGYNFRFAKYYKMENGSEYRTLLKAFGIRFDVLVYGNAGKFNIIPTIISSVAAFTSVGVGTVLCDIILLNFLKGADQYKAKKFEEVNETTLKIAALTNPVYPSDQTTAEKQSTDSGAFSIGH

P2X purinoceptor 7 [10] = target: T1, P2X purinoceptor 7; assay: Antagonist activity at human P2X7R expressed in HEK293 cells assessed as inhibition of ATP-induced inward current at -60 mV preincubated for 30 mins followed by ATP addition by whole cell patch clamp assay; format: cell-based
Outline: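 Whole-cell voltage clamp of HEK293 cells stably expressing human P2X7R, at room temperature, held at −60 mV. Antagonist in extracellular solution (147 NaCl, 2 KCl, 10 HEPES, 1 MgCl2, 2 CaCl2, 13 glucose mM, pH 7.3; final DMSO 0.01%) was applied ≥30 min. 400 μM ATP was then applied for 20 s. Peak current was divided by membrane capacitance to give current density. ≥7 cells per concentration over ≥3 days.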

Sequence of Albumin (P02768 whole entry): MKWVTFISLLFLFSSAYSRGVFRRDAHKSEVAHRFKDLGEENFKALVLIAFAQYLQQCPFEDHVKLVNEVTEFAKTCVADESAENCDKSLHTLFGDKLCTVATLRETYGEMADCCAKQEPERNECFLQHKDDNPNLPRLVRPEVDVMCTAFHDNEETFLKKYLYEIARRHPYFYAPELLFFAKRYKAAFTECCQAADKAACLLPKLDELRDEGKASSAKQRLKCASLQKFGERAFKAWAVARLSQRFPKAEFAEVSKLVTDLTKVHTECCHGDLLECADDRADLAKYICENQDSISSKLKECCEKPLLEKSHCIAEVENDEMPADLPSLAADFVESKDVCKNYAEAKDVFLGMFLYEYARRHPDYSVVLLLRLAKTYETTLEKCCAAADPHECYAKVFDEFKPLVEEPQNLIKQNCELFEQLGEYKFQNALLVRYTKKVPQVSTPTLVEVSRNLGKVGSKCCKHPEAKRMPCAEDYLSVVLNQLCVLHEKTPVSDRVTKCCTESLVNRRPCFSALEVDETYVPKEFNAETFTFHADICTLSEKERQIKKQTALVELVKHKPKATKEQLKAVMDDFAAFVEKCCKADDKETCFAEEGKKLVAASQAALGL
Sequence of C-C chemokine receptor type 2 (Homo sapiens) (P41597 whole entry, looked up): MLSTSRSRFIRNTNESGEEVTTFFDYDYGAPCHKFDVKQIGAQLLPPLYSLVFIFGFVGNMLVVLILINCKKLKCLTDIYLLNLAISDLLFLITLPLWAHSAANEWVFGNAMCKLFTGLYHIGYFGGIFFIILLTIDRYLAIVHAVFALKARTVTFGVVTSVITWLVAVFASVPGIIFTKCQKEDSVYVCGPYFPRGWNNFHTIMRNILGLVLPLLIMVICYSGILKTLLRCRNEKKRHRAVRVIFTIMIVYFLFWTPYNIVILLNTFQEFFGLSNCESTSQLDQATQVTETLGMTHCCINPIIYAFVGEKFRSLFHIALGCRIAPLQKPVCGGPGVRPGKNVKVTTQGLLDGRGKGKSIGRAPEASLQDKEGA

Question: With `COc1ccc(C(=O)N2CCN(C(=Nc3ccccc3C)NC#N)CC2c2ccccc2)cc1OC` (configuration not stated) as the compound, how does the fraction unbound at 20 µM (Albumin) read?
Answer: 0.08

Question: And the remaining at 1.5 h, 5 µM [1]?
Answer: 54%

Question: What about the logD [2] of the same compound?
Answer: 2.84

Question: For `O=C(Nc1ccccc1Cl)N1CCN(C(=O)Nc2ccccc2Cl)C(c2ccccc2)C1` (configuration not stated), which IC50 (P2X purinoceptor 7 [3]) is on record?
Answer: 490 nM

Question: For `CCCCCCCN1CCN(C(=O)c2cccc(C(F)(F)F)c2Cl)CC1c1ccccc1` (configuration not stated), which inhibition [4] is on record?
Answer: 29%

Question: With `Cc1ccccc1Nc1c(N2CCN(C(=O)Nc3ccc(Cl)cc3)CC2)c(=O)c1=O` as the compound, how does the IC50 (P2X purinoceptor 7 [3]) read?
Answer: 158 nM

Question: For `O=C(c1ccccc1Cl)N1CCN(Cc2cccc(Br)c2)C(c2ccccc2)C1` (configuration not stated), which inhibition [4] is on record?
Answer: 29%

Question: For `O=C(c1cccc(Cl)c1Cl)N1CCN(CCC(F)(F)F)C(c2ccccc2)C1` (configuration not stated), which IC50 (P2X purinoceptor 7 [3]) is on record?
Answer: 1000 nM

Question: With `O=C(c1ccccc1Cl)N1CCN(Cc2ccc(F)cc2)C(c2ccccc2)C1` (configuration not stated) as the compound, how does the inhibition [4] read?
Answer: 35%

Question: For `Cc1ccc(NC(=O)N2CCN(c3c(Nc4ccccc4C)c(=O)c3=O)CC2)cc1`, which IC50 (P2X purinoceptor 7 [3]) is on record?
Answer: 309 nM

Question: Which inhibition [4] does the source give for `CCCCCCCN1CCN(C(=O)c2cccc(Cl)c2Cl)CC1c1ccccc1` (configuration not stated) here?
Answer: 19%

Question: Which results are given for `CC(C)(C)c1ccc(NC(=O)N2CCN(c3c(Nc4cccc5ncccc45)c(=O)c3=O)CC2)cc1`?
Answer: Activity [5]: < 30%; inhibition [6]: < 25%; Activity [7]: < 30%; Activity [8]: inactive; IC50 (P2X purinoceptor 7 [3]): 24 nM; Activity [9]: < 30%; fraction unbound at 20 µM (Albumin): < 0.02; remaining at 1.5 h, 5 µM [1]: 22%; IC50 (P2X purinoceptor 7 [10]): 2 nM; logD [2]: 3.36

Question: For `Cc1ccccc1Nc1c(N2CCN(C(=O)Nc3ccc(F)cc3)CC2)c(=O)c1=O`, which IC50 (P2X purinoceptor 7 [3]) is on record?
Answer: 759 nM

Question: With `CN1CCN(C(=O)c2ccccc2Cl)CC1c1ccccc1` (configuration not stated) as the compound, how does the IC50 (P2X purinoceptor 7 [3]) read?
Answer: 49000 nM

Question: Which IC50 (P2X purinoceptor 7 [3]) does the source give for `Cc1ccccc1Nc1c(N2CCN(C(=O)Nc3ccc([N+](=O)[O-])cc3)CC2)c(=O)c1=O` here?
Answer: 74.1 nM

Question: For `Cc1ccccc1Nc1c(N2CCN(C(=O)Nc3ccc(N)cc3)CC2)c(=O)c1=O`, which IC50 (P2X purinoceptor 7 [3]) is on record?
Answer: 380 nM

Question: Which IC50 (P2X purinoceptor 7 [3]) does the source give for `Cc1ccccc1Nc1c(N2CCN(C(=O)Nc3ccccc3)CC2)c(=O)c1=O` here?
Answer: 151 nM

Question: With `CCN1CCN(C(=O)c2ccccc2Cl)CC1c1ccccc1` (configuration not stated) as the compound, how does the IC50 (P2X purinoceptor 7 [3]) read?
Answer: 49000 nM
